Experimental data from ChEMBL document CHEMBL4219118, “Cathepsin B inhibitors: Further exploration of the nitroxoline core” (Bioorg Med Chem Lett, 2018).
The source made the active and inactive calls. No cut-off for these calls is given here.

Legend:
Cathepsin B [1] = target: T1, Cathepsin B (Homo sapiens, UniProt P07858); assay: Non-competitive inhibition of recombinant human cathepsin B endopeptidase activity assessed as inhibitory constant for enzyme-substrate-inhibitor complex using Z-Arg-Arg-AMC as substrate in presence of pH 6 phosphate buffer by fluorescence assay
Cathepsin B [2] = target: T1, Cathepsin B; assay: Non-competitive inhibition of recombinant human cathepsin B endopeptidase activity assessed as inhibitory constant for enzyme-inhibitor complex using Z-Arg-Arg-AMC as substrate in presence of pH 6 phosphate buffer by fluorescence assay
Cathepsin B [3] = target: T1, Cathepsin B; assay: Competitive inhibition of recombinant human cathepsin B exopeptidase activity assessed as inhibitory constant for enzyme-inhibitor complex using Abz-Gly-Ile-Val-Arg-Ala-Lys(Dnp)-OH as substrate in presence of pH 5 acetate buffer by fluorescence assay
MCF-10A-neoT [4] = assay: Antiinvasive activity against human MCF10AneoT cells at 1.25 uM incubated for 1 hr measured every 15 mins for 72 hrs by real time xCELLigence assay relative to control; format: functional
Procedure, shortened: (§1)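 MCF-10A neoT cells (3 × 10⁴) seeded on Matrigel-coated (1 mg/mL) upper compartments of CIM-plates. Compound or DMSO (0.05%) added to growth medium in both upper and lower compartments. Invasion followed by impedance (cell index) for 72 h. Slopes (1/h) between 4 and 14 h converted to percentage invasion versus DMSO. Means of n = 2, each run in triplicate.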

Cathepsin B [5] = target: T1, Cathepsin B; assay: Competitive inhibition of recombinant human cathepsin B endopeptidase activity assessed as inhibitory constant for enzyme-inhibitor complex using Z-Arg-Arg-AMC as substrate in presence of pH 4.5 acetate buffer by fluorescence assay; details: read-out: Ki
Procedure, shortened: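 Recombinant cathepsin B endopeptidase activity assayed with the small substrate Z-Arg-Arg-AMC at pH 4.5. Acidic conditions chosen to shift the enzyme toward the closed (exopeptidase) conformation. Ki reported.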

Cathepsin B [6] = target: T1, Cathepsin B; assay: Uncompetitive inhibition of recombinant human cathepsin B exopeptidase activity assessed as inhibitory constant for enzyme-substrate-inhibitor complex using Abz-Gly-Ile-Val-Arg-Ala-Lys(Dnp)-OH as substrate in presence of pH 5 acetate buffer by fluorescence assay
Cathepsin B [7] = target: T1, Cathepsin B; assay: Inhibition of cathepsin B in human MCF-10A neoT cells assessed as proteolysis of extracellular membrane by measuring decrease in extracellular degradation of DQ-collagen 4 at 1.25 uM incubated for 6 hrs measured for 2 hrs by fluorescence based spectrofluorimetric assay relative to control; format: cell-based
Procedure, shortened: (§2)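 MCF-10A neoT cells (5 × 10⁴) incubated with DQ-collagen IV in the presence of compound or DMSO. Extracellular degradation product read by spectrofluorimetry. Mean of n = 3, six replicates per experiment.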

Cathepsin B [8] = target: T1, Cathepsin B; assay: Uncompetitive inhibition of recombinant human cathepsin B endopeptidase activity assessed as inhibitory constant for enzyme-substrate-inhibitor complex using Z-Arg-Arg-AMC as substrate in presence of pH 6 phosphate buffer by fluorescence assay
MCF-10A-neoT [9] = assay: Cytotoxicity against human MCF10AneoT cells assessed as decrease in cell viability after 72 hrs by MTS assay; format: cell-based
U-87 MG [10] = assay: Growth inhibition of human U87MG tumor spheroids at 1.25 uM measured up to 3 days by light microscopy; format: functional, cell-based; details: U-87MG ATCC
Procedure, shortened: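 U-87 MG multicellular spheroids formed by hanging drop and implanted in Matrigel with compound. Spheroid dimensions measured for up to three days and volume calculated. Means of n = 2.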

Cathepsin B [11] = target: T1, Cathepsin B; assay: Inhibition of recombinant human cathepsin B endopeptidase activity assessed as inhibitory constant for enzyme-inhibitor complex using Z-Arg-Arg-AMC as substrate in presence of pH 6 phosphate buffer by fluorescence assay
Procathepsin L [12] = target: T2, Procathepsin L (Homo sapiens, UniProt P07711); assay: Competitive inhibition of recombinant human cathepsin L expressed in Escherichia coli assessed as inhibitory constant for enzyme-inhibitor complex using Z-FR-AMC as substrate in presence of pH 6 phosphate buffer by fluorescence assay
T2 sequence (P07711 whole entry): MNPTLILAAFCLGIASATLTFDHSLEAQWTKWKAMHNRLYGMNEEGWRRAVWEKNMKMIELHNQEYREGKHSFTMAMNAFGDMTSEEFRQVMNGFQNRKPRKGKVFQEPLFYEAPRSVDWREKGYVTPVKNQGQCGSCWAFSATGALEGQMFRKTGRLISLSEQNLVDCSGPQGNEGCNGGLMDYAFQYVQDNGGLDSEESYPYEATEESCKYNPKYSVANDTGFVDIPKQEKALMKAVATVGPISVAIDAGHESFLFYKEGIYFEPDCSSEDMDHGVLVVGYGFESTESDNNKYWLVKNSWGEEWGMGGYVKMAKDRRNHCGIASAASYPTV

Cathepsin B [13] = target: T1, Cathepsin B; assay: (§3) Inhibition of cathepsin B in human MCF-10A neoT cells assessed as proteolysis of extracellular membrane by measuring decrease in intracellular degradation of DQ-collagen 4 at 12.5 uM incubated for 2 hrs followed by DQ-collagen addition measured for 2 hrs by propidium iodide staining based flow cytometry relative to control; format: cell-based
Procedure, shortened: (§4)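 MCF-10A neoT cells (6 × 10⁴) treated with compound or DMSO. Intracellular DQ-collagen IV degradation measured by flow cytometry, with unlabeled cells as background. Reduction expressed versus DMSO. Mean of n = 3, run in duplicate.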

Pro-cathepsin H [14] = target: T3, Pro-cathepsin H (Homo sapiens, UniProt P09668); assay: Competitive inhibition of human liver cathepsin H assessed as inhibitory constant for enzyme-inhibitor complex using R-AMC as substrate in presence of pH 6 phosphate buffer by fluorescence assay
T3 sequence (P09668 whole entry): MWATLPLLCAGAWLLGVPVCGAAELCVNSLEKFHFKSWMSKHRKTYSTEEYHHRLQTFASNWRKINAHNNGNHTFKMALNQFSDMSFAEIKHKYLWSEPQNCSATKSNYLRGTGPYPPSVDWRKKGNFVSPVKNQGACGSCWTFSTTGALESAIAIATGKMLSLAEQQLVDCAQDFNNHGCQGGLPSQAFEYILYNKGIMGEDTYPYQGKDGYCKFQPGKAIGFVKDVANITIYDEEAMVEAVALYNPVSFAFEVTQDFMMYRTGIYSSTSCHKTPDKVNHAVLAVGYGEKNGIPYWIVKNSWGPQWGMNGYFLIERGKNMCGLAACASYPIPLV

U-87 MG [15] = assay: Cytotoxicity against human U87MG cells assessed as decrease in cell viability after 72 hrs by MTS assay; format: cell-based; details: u-87mg atcc
Cathepsin B [16] = target: T1, Cathepsin B; assay: Inhibition of cathepsin B in human MCF-10A neoT cells assessed as proteolysis of extracellular membrane by measuring decrease in extracellular degradation of DQ-collagen 4 at 5 uM incubated for 6 hrs measured for 2 hrs by fluorescence based spectrofluorimetric assay relative to control; format: cell-based; procedure, shortened: as §2
Cathepsin B [17] = target: T1, Cathepsin B; assay: as §3, with “50” for “12.5”; format: cell-based; procedure, shortened: as §4
Pro-cathepsin H [18] = target: T3, Pro-cathepsin H; assay: Uncompetitive inhibition of human liver cathepsin H assessed as inhibitory constant for enzyme-substrate-inhibitor complex using R-AMC as substrate in presence of pH 6 phosphate buffer by fluorescence assay
Procathepsin L [19] = target: T2, Procathepsin L; assay: Non-competitive inhibition of recombinant human cathepsin L expressed in Escherichia coli assessed as inhibitory constant for enzyme-substrate-inhibitor complex using Z-FR-AMC as substrate in presence of pH 6 phosphate buffer by fluorescence assay
Cathepsin B [20] = target: T1, Cathepsin B; assay: Mixed inhibition of recombinant human cathepsin B exopeptidase activity assessed as inhibitory constant for enzyme-inhibitor complex using Abz-Gly-Ile-Val-Arg-Ala-Lys(Dnp)-OH as substrate in presence of pH 5 acetate buffer by fluorescence assay
MCF-10A-neoT [21] = assay: Antiinvasive activity against human MCF10AneoT cells at 5 uM incubated for 1 hr measured every 15 mins for 72 hrs by real time xCELLigence assay relative to control; format: functional; procedure, shortened: as §1
Cathepsin B [22] = target: T1, Cathepsin B; assay: Mixed inhibition of recombinant human cathepsin B exopeptidase activity assessed as inhibitory constant for enzyme-substrate-inhibitor complex using Abz-Gly-Ile-Val-Arg-Ala-Lys(Dnp)-OH as substrate in presence of pH 5 acetate buffer by fluorescence assay
Procathepsin L [23] = target: T2, Procathepsin L; assay: Non-competitive inhibition of recombinant human cathepsin L expressed in Escherichia coli assessed as inhibitory constant for enzyme-inhibitor complex using Z-FR-AMC as substrate in presence of pH 6 phosphate buffer by fluorescence assay
Cathepsin B [24] = target: T1, Cathepsin B; assay: Non-competitive inhibition of recombinant human cathepsin B exopeptidase activity assessed as inhibitory constant for enzyme-substrate-inhibitor complex using Abz-Gly-Ile-Val-Arg-Ala-Lys(Dnp)-OH as substrate in presence of pH 5 acetate buffer by fluorescence assay
Cathepsin B [25] = target: T1, Cathepsin B; assay: Non-competitive inhibition of recombinant human cathepsin B exopeptidase activity assessed as inhibitory constant for enzyme-inhibitor complex using Abz-Gly-Ile-Val-Arg-Ala-Lys(Dnp)-OH as substrate in presence of pH 5 acetate buffer by fluorescence assay
Cathepsin B [26] = target: T1, Cathepsin B; assay: Competitive inhibition of recombinant human cathepsin B endopeptidase activity assessed as inhibitory constant for enzyme-inhibitor complex using Z-Arg-Arg-AMC as substrate in presence of pH 6 phosphate buffer by fluorescence assay

**Q.** How did the Ki (Cathepsin B [1]) turn out when `N#CC1(NC(=O)c2cc([N+](=O)[O-])ccc2O)CC1` was run?
**A.** 128 µM

**Q.** And the Ki (Cathepsin B [2])?
**A.** 247 µM

**Q.** What about the Ki (Cathepsin B [3]) of the same molecule?
**A.** 247 µM

**Q.** What does the source list for `O=C(NCC1CCN(c2nc3ccccc3o2)CC1)c1cc([N+](=O)[O-])c2cccnc2c1O`?
**A.** Activity (MCF-10A-neoT [4]): 50%; Ki (Cathepsin B [5]): 237 µM; Ki (Cathepsin B [6]): 13 µM; inhibition (Cathepsin B [7]): 45%; Ki (Cathepsin B [8]): 8 µM; Activity (MCF-10A-neoT [9]): Non-Toxic; growth inhibition (GI) (U-87 MG [10]): Active; Ki (Cathepsin B [11]): 8.2 µM; Ki (Procathepsin L [12]): 5 µM; inhibition (Cathepsin B [13]): 35%; Ki (Pro-cathepsin H [14]): 108 µM; Activity (U-87 MG [15]): Non-Toxic

**Q.** What does the source list for `N#CCNC(=O)c1cc([N+](=O)[O-])c2cccnc2c1O`?
**A.** inhibition (Cathepsin B [16]): Active; inhibition (Cathepsin B [17]): 60%; Ki (Cathepsin B [5]): 206 µM; Ki (Pro-cathepsin H [18]): 462 µM; Ki (Procathepsin L [19]): 155 µM; Ki (Cathepsin B [20]): 128 µM; Ki (Cathepsin B [8]): 67 µM; Activity (MCF-10A-neoT [9]): Non-Toxic; Activity (MCF-10A-neoT [21]): 20%; Ki (Cathepsin B [22]): 30 µM; Ki (Procathepsin L [23]): 155 µM; Activity (U-87 MG [15]): Non-Toxic

**Q.** For `N#CCNC(=O)c1ccc([N+](=O)[O-])c2cccnc12`, which Ki (Cathepsin B [5]) is on record?
**A.** 294 µM

**Q.** What about the Ki (Cathepsin B [24]) of the same molecule?
**A.** 190 µM

**Q.** What about the Ki (Cathepsin B [25]) of the same molecule?
**A.** 190 µM

**Q.** And the Ki (Cathepsin B [26])?
**A.** 240 µM
